The values below come from ChEMBL document CHEMBL2331271, “Stereoselective synthesis of a new class of potent and selective inhibitors of human Δ8,7-sterol isomerase” (Bioorg Med Chem, 2013).

Active and inactive are the calls of the source. No cut-off for these calls is given here.

In this assay the target is 3-beta-hydroxysteroid-Delta(8),Delta(7)-isomerase/Delta(24)-sterol reductase (Homo sapiens) (UniProt Q15125+Q15392). Kind of assay: Inhibition of Delta(8)-Delta(7) sterol isomerase/Delta(24)-sterol reductase-mediated cholesterol biosynthesis in human HL60 cells assessed as increase in zymostenol and zymosterol accumulation. It is filed as cell-based. Conditions: HL-60. In short, it runs like this: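 HL-60 cells (10^6) incubated 24 h at 37 °C, 5% CO2 in lipid-free medium with 1% LPDS, with compound in ethanol at final 1 or 50 µM. Cells were then saponified in 1 M NaOH at 70 °C for 60 min, extracted into TBME with cholestane internal standard, and silylated with TSIM. The sterol pattern was read by GC-MS full scan, with sterols identified by retention time and MS against authentic samples.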
3-beta-hydroxysteroid-Delta(8),Delta(7)-isomerase/Delta(24)-sterol reductase (Homo sapiens), sequence (Q15125 whole entry, looked up): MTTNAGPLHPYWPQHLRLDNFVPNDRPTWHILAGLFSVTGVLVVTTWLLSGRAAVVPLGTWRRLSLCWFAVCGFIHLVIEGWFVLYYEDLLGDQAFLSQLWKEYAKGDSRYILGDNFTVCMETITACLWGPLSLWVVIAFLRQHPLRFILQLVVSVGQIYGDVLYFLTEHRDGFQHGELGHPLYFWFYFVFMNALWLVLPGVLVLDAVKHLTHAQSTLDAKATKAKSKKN
3-beta-hydroxysteroid-Delta(8),Delta(7)-isomerase/Delta(24)-sterol reductase (Homo sapiens), sequence (Q15392 whole entry, looked up): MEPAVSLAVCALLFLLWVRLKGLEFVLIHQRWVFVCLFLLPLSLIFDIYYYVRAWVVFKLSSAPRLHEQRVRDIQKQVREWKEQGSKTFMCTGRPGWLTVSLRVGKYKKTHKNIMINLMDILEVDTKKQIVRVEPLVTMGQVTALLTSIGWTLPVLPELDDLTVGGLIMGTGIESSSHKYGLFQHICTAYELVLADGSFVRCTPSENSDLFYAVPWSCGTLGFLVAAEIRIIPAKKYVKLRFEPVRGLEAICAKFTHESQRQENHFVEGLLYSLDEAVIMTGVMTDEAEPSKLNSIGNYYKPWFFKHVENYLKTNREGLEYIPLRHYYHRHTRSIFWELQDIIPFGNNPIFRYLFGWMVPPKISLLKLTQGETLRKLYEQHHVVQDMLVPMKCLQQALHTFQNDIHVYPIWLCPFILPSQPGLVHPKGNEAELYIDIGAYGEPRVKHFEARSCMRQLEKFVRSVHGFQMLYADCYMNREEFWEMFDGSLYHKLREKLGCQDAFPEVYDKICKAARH

`CC/C(=C(\c1ccccc1)c1ccc(OCCN(C)C)cc1)c1ccccc1`: the inhibition result is “Active”.
